From ChEMBL document CHEMBL1687928, “Discovery, optimization, and pharmacological characterization of novel heteroaroylphenylureas antagonists of C-C chemokine ligand 2 function” (J Med Chem, 2011)
Activity calls are given as the source filed them. The calls are words filed in the database; no cut-off is given here.

Assays:
[1] = Cmax in rat at 30 mg/kg, po; type: ADME, organism-based; parameters: dose 30 mg/kg, route oral; settings: in vivo
Rattus norvegicus [2] = assay: Antiinflammatory activity in collagen-induced arthritis Lewis rat model assessed as inhibition of paw edema at 2 to 30 mg/kg, po BID for 28 days measured on […] by Plethysmometer; type: functional, organism-based
How it was run: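 Female Lewis SPF rats, 6 weeks old (n = 8/group), were immunized at the tail base with 900 μg bovine type II collagen in Freund's complete adjuvant (4 mg/mL M. tuberculosis) on day 0. A 450 μg boost followed on day 7. Compound in 5% aqueous gum arabic was gavaged b.i.d. for 28 days from day 0, against vehicle; methotrexate 3×/week served as positive control. Hind-limb volume was read by plethysmometer on days 0, 12, 14, 21 and 28, as % increase over day 0.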

Mus musculus [3] = assay: Toxicity in ICR mouse assessed as increase in AST level at 300 mg/kg, po QD for 14 days; type: organism-based; parameters: dose 300 mg/kg, route oral; settings: in vivo, 336 h
How it was run: (§1)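 Repeated-dose study in 6-week-old male ICR mice. Vehicle or 30, 100 or 300 mg/kg was given orally once daily for 14 days. Survival, behavior, body weight and liver enzymes (AST, ALT) were monitored.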

Mus musculus [4] = assay: Immunosuppressive activity in delayed-type hypersensitivity po dosed […] ICR mouse assessed as inhibition of sheep RBC-induced foot-pad swelling administered 1 hr prior and 2 hr after SRBC challenge measured on day 5 by Plethysmometer; type: functional, organism-based
[5] = Tmax in rat at 100 mg/kg, po; type: ADME, organism-based; parameters: dose 100 mg/kg, route oral; settings: in vivo
How it was run: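 Rats, not fasted, received a single intravenous or oral dose.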

CYP1A2 [6] = molecular target: T1, CYP1A2 (Homo sapiens, UniProt P05177); assay: Inhibition of CYP1A2 at 100 uM; type: ADME
T1 sequence (P05177 whole entry): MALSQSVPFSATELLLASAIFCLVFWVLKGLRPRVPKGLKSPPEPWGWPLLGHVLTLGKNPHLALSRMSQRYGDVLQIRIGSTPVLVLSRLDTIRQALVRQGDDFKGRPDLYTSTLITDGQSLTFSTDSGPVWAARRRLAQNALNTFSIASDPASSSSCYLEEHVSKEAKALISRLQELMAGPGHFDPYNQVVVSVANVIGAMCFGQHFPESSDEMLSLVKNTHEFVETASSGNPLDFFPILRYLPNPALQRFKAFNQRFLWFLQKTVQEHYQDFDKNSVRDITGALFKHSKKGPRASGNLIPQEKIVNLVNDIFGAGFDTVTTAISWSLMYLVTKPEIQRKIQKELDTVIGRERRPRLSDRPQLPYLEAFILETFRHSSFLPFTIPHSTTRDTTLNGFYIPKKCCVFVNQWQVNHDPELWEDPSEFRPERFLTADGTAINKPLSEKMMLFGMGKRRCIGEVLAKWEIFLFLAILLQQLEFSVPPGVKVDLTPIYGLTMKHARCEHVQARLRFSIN

[7] = Aqueous solubility of the compound at pH 1.2; type: physicochemical
CYP1A2 [8] = molecular target: T1, CYP1A2; assay: Inhibition of CYP1A2 at 1 uM; type: ADME
CYP2C19 [9] = molecular target: T2, CYP2C19 (Homo sapiens, UniProt P33261); assay: Inhibition of CYP2C19 at 1 uM; type: ADME
Mus musculus [10] = assay: Toxicity in ICR mouse assessed as occurrence of hypoactivity at 500 mg/kg, po administered as single dose; type: organism-based; parameters: dose 500 mg/kg, route oral; settings: in vivo
Rattus norvegicus [11] = assay: Drug uptake in collagen-induced Lewis rat bone marrow at 2 to 30 mg/kg, po measured 5 hrs post last dose; type: functional, organism-based
How it was run: (§2)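 In the rat collagen-induced arthritis study (oral b.i.d. dosing for 28 days), compound concentration was measured in plasma, tarsal homogenates and thigh-bone marrow. Samples were taken 5 h after the last dose on day 28.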

CYP2C9 [12] = molecular target: T3, CYP2C9 (Homo sapiens, UniProt P11712); assay: Inhibition of CYP2C9 at 1 uM; type: ADME
CYP3A4 = CYP3A4 (Homo sapiens, UniProt P08684); assay: Inhibition of CYP3A4 at 100 uM; type: ADME
[13] = Cmax in rat at 100 mg/kg, po; type: ADME, organism-based; parameters: dose 100 mg/kg, route oral; settings: in vivo
CYP2C9 [14] = molecular target: T3, CYP2C9; assay: Inhibition of CYP2C9 at 100 uM; type: ADME
Mus musculus [15] = species: Mus musculus; assay: Antiinflammatory activity in Freund's adjuvant-induced C57BL/6 mouse assessed as decrease in inflammatory cell infiltrates in brain; type: functional, organism-based
How it was run: (§3)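 C57BL/6 mice were immunized s.c. with a MOG33-55 peptide emulsion and given pertussis vaccine (350 ng i.v.) right away and again 48 h later. From day 0, compound in 3% aqueous Tween 80 (4 mg/mL) or water was dosed orally b.i.d. Tissue cellular infiltrate was scored 0–5, from few small perivascular/meningeal infiltrates up to very large extensive infiltrate.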

Mus musculus [16] = species: Mus musculus; assay: Antiinflammatory activity in Freund's adjuvant-induced C57BL/6 mouse assessed as decrease in inflammatory cell infiltrates in cerebellum; type: functional, organism-based; how it was run: as §3
Rattus norvegicus [17] = assay: Drug uptake in collagen-induced Lewis rat tarasal joints at 2 to 30 mg/kg, po measured 5 hrs after last dosing; type: functional, organism-based; how it was run: as §2
[18] = Half life in rat at 5 mg/kg, po; type: ADME, organism-based; parameters: dose 5 mg/kg, route oral; settings: in vivo
CYP2C19 [19] = molecular target: T2, CYP2C19; assay: Inhibition of CYP2C19 at 100 uM; type: ADME
[20] = AUC (0 to 24 hrs) in rat at 30 mg/kg, po; type: ADME, organism-based; parameters: time < 24 hr, dose 30 mg/kg, route oral; settings: plasma
[21] = AUC (0 to 24 hrs) in rat at 100 mg/kg, po; type: ADME, organism-based; parameters: time < 24 hr, dose 100 mg/kg, route oral; settings: plasma
Mus musculus [22] = assay: Toxicity in ICR mouse at 100 mg/kg, po QD for 14 days; type: organism-based; parameters: dose 100 mg/kg, route oral; settings: in vivo, 336 h; how it was run: as §1

T3 sequence (P11712 whole entry): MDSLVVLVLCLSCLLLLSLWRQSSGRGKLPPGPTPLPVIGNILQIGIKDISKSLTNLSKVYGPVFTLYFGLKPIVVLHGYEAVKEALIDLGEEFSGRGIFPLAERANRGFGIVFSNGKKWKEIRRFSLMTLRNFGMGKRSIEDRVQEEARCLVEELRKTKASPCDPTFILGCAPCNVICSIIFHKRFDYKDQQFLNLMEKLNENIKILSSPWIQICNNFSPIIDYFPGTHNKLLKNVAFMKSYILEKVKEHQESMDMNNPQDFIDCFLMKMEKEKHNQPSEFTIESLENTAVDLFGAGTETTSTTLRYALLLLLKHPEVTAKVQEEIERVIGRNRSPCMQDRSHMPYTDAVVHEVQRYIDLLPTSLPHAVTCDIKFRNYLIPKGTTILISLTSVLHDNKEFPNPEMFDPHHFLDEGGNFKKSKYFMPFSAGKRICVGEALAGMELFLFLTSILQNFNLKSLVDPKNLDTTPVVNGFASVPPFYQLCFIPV
T2 sequence (P33261 whole entry): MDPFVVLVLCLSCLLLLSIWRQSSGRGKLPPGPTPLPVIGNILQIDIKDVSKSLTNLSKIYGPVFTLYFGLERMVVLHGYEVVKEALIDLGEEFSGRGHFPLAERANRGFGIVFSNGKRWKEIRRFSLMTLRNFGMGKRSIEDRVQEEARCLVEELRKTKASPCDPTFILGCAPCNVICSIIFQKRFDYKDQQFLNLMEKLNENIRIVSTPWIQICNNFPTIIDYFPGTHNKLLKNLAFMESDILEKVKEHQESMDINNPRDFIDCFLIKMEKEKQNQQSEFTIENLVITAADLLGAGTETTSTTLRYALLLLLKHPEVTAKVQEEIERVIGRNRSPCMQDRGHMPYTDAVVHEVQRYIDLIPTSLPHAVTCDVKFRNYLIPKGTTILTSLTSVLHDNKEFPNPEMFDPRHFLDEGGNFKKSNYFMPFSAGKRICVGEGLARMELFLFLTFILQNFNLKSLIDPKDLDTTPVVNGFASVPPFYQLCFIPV
Chain of CYP3A4 (P08684 whole entry): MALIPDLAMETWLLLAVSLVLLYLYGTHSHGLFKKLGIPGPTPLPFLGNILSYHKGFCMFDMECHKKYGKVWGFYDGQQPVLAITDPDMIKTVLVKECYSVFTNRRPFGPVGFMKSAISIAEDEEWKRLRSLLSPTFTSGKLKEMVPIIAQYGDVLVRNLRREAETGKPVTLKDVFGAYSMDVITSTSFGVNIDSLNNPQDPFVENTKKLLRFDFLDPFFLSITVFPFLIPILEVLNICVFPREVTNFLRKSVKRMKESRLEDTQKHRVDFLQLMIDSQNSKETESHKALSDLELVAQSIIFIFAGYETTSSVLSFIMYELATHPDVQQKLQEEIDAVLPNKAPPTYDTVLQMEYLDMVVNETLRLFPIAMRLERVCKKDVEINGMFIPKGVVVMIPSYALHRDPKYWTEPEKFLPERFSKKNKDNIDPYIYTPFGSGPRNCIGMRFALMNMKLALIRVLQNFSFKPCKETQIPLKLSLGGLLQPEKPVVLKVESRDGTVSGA

For Cc1nn(C)c2nc(N(C)CCN(C)C)c(C(=O)NC(=O)Nc3cccc(OC(C)C)c3)cc12.Cl, the Cmax [1] was 383 ng/mL, the Activity (Rattus norvegicus [2]) was “Dose-dependent effect” and the Activity (Mus musculus [3]) was “Toxic”. The Activity (Mus musculus [4]) was “Active”, the Tmax [5] was 3 h and the inhibition at 100 µM (CYP1A2 [6]) was -2%. The solubility [7] was 31.3 µg/mL, the inhibition at 1 µM (CYP1A2 [8]) was -12% and the inhibition at 1 µM (CYP2C19 [9]) was -8%. The Activity (Mus musculus [10]) was “Toxic”, the Drug uptake (Rattus norvegicus [11]) was “Active” and the inhibition at 1 µM (CYP2C9 [12]) was 11%. It also gave an inhibition at 100 µM (CYP3A4) of 49%, a Cmax [13] of 927 ng/mL and an inhibition at 100 µM (CYP2C9 [14]) of 36%. For the same compound, the Activity (Mus musculus [15]) was “Active”, the Activity (Mus musculus [16]) was “Active” and the Drug uptake (Rattus norvegicus [17]) was “Active”. For the same compound, the half-life [18] was over 24 h, the inhibition at 100 µM (CYP2C19 [19]) was 34% and the AUC(0-t) at 24 h [20] was 5570 ng·h/mL. The AUC(0-t) at 24 h [21] was 15100 ng·h/mL and the Activity (Mus musculus [22]) was “Non-toxic”.
